Active and inactive are the calls of the source. The calls are words filed in the database; no cut-off is given here.
Tests used:
[1] = biological target: T1, NAD-dependent protein deacetylase sirtuin-2 (Homo sapiens, UniProt Q8IXJ6); experiment: Inhibition of human recombinant SIRT2 assessed as deacetylation of N-acetyl lysine residue in p53 (317 to 320) after 30 mins by luciferase-mediated luminescence assay
T1 sequence (Q8IXJ6 whole entry): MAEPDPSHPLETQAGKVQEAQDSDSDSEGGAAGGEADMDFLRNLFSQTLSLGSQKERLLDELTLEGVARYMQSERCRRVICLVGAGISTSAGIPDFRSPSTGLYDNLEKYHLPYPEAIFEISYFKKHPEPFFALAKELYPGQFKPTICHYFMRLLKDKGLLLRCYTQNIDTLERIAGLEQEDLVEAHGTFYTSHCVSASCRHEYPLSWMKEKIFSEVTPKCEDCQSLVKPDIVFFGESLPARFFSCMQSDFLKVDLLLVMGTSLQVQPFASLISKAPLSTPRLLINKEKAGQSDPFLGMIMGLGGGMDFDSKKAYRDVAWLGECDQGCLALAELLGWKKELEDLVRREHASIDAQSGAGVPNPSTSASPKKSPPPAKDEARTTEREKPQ

[2] = Inhibition of luciferase (unknown origin) using deacetylated peptide as substrate assessed as luminescence at 100 uM after 30 mins relative to control; parameters: scale not given: the % may be the effect or the level left
[3] = Inhibition of luciferase (unknown origin) using deacetylated peptide as substrate assessed as luminescence at 25 uM after 30 mins relative to control; parameters: scale not given: the % may be the effect or the level left
[4] = Self-aggregation of the compound in PBS assessed as derived light scattering count rate at 10 uM at pH 7.4 (reference value: 15.5 +/- 0.4 kilocount/sec); format: physicochemical; details: buffer, pH 7.4, 10 µM
[5] = Self-aggregation of the compound in PBS assessed as derived light scattering count rate at 1 uM at pH 7.4 (reference value: 15.5 +/- 0.4 kilocount/sec); format: physicochemical; details: buffer, pH 7.4, 1 µM
[6] = Cytotoxicity against human IMR90 cells assessed as cell viability after 72 hrs by MTS assay; format: cell-based; details: IMR-90, 72 h
[7] = biological target: T2, NAD-dependent protein deacetylase sirtuin-2 (Homo sapiens) (UniProt Q8IXJ6); experiment: (§1) Non-competitive inhibition of human recombinant SIRT2 using Z-QPK(Me)2K(Ac) as substrate assessed as decrease in maximal enzyme activity preincubated for 60 mins followed by substrate addition measured after 30 mins by double-reciprocal plot analysis in presence of 185 to 5000 uM NAD+
T2 sequence (whole entry): T1 sequence (Q8IXJ6 whole entry)
In short: (§2)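 Recombinant human SIRT2 at 0.2 unit/well, preincubated 60 min at 25 °C (400 rpm) with inhibitor at four levels including zero, 2.5% DMSO. Detection reagent (acetylated Z-QPK(Me)2K(Ac)-aminoluciferin, NAD and developer) was premixed 60 min at 37 °C, added, and incubated 30 min at 25 °C before luminescence was read. For line 17, substrate was varied (4.12–333.3 µM) at fixed NAD. For line 16, NAD was varied (four levels) at 38.5 µM substrate. Double-reciprocal plots were made, and their slopes replotted against inhibitor concentration for apparent Ki.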

[8] = biological target: T1, NAD-dependent protein deacetylase sirtuin-2; experiment: as §1; details: read-out: Ki(app); in short: as §2
[9] = biological target: T2, NAD-dependent protein deacetylase sirtuin-2 (Homo sapiens); experiment: Inhibition of SIRT2 in human MDA-MB-231 cells assessed as increase in acetylated p53 at Lys382 and alpha-tubulin level at 2 to 4 uM after 24 hrs by Western blot analysis; format: cell-based
In short: (§3)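 Cells seeded at 50,000 cells/mL in high-glucose DMEM containing compound (0.5% v/v DMSO) and incubated at 37 °C, 5% CO2: HepG2 6 h, MDA-MB-231 24 h. Washed cells were lysed on ice ≥20 min in Tris/NaCl/EDTA/Triton buffer with protease and phosphatase inhibitors, then protein measured by Bradford. SDS-PAGE blots were probed overnight at 4 °C with primary antibodies and detected by HRP/ECL, with re-probing after stripping. Each blot was repeated ≥3 times.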

[10] = tested on: MDA-MB-231; experiment: Induction of apoptosis in human MDA-MB-231 cells assessed as upregulation of cleaved caspase-3 protein expression at 2 to 8 uM after 24 hrs by Western blot analysis; format: functional, cell-based; in short: as §3
[11] = tested on: MDA-MB-231; experiment: Induction of apoptosis in human MDA-MB-231 cells assessed as upregulation of cleaved PARP protein expression at 2 to 8 uM after 24 hrs by Western blot analysis; format: functional, cell-based; in short: as §3

IC50 [1]: 3.8 µM
Activity [2]: 94.3%
Activity [3]: 94.9%
Activity [4]: 95 kC/sec
Activity [5]: 15.6 kC/sec
inhibition [7]: Dose-dependent effect
Ki [8]: 3.7 µM
inhibition [9]: Active
Structure (SMILES): CCCCCCCCn1c2c(c3cc(-c4ccc(S(C)(=O)=O)cc4)ccc31)CNCC2
IC50 [6]: 2.72 µM
Activity [10]: Active
Activity [11]: Active
